According to ChEMBL document CHEMBL1154512, “PA-824 kills nonreplicating Mycobacterium tuberculosis by intracellular NO release” (2008):
Converted amounts (≈) assume the structure as drawn.

Assays:
[1] = test system: Mycobacterium tuberculosis; experiment: Mycobactericidal activity against Mycobacterium tuberculosis H37Rv assessed as minimum anaerobicidal concentration required for 1 log reduction in bacterial numbers after 1 week under hypoxic non replicating condition; format: functional
Outline: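 Mtb adapted to hypoxia was exposed to compound for 1 week. MAC taken as the micromolar concentration giving a 1 log drop in bacterial numbers.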

[2] = test system: Mycobacterium tuberculosis; experiment: Bactericidal activity against Mycobacterium tuberculosis H37Rv under aerobic condition by broth dilution method; format: functional
Outline: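 MIC taken as the micromolar concentration inhibiting 99% of growth of an Mtb inoculum.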

[3] = molecular target: Deazaflavin-dependent nitroreductase (Mycobacterium tuberculosis) (UniProt P9WP15); experiment: Ratio of Kcat to Km for Mycobacterium tuberculosis Rv3547 expressed in Escherichia coli co-transfected with maltose-binding fusion protein
Sequence of Deazaflavin-dependent nitroreductase (Mycobacterium tuberculosis) (P9WP15 whole entry, the tested form may be a part): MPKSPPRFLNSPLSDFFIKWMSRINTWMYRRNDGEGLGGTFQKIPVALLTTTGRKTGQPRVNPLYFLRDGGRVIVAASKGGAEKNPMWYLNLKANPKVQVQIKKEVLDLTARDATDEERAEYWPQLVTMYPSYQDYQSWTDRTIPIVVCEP
Outline: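 Ddn (Rv3547) expressed in E. coli as a maltose-binding protein fusion and purified on amylose resin. Activity followed as time- and enzyme-dependent reoxidation of reduced F420 (F420H2), with the nitroimidazole as substrate. Kinetic values given as kcat/Km (min–1 μM–1).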

[4] = molecular target: Deazaflavin-dependent nitroreductase (Mycobacterium tuberculosis) (UniProt P9WP15); experiment: Binding affinity to Mycobacterium tuberculosis Rv3547 assessed as nitrous acid production by Griess method in presence of cofactor F420H2
Outline: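 Purified Ddn incubated with the nitroimidazole and F420H2. Reduction monitored as nitrite formation, read with Griess reagent.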

Row | Structure (SMILES) | Activity [1] | MIC99 [2] | Ratio [3] | Activity [4]
1 | O=[N+]([O-])c1cn2c(n1)OC[C@@H](NCc1ccc(OC(F)(F)F)cc1)C2 | 8 µM | 0.4 µM (≈ 0.143 µg/mL) |  | 
2 | CCCCc1ccc(CN[C@@H]2COc3nc([N+](=O)[O-])cn3C2)cc1 | 75 µM | 0.78 µM (≈ 0.258 µg/mL) |  | 
3 | O=[N+]([O-])c1cn2c(n1)NC[C@@H](OCc1ccc(OC(F)(F)F)cc1)C2 | 130 µM | 0.8 µM (≈ 0.287 µg/mL) |  | 
4 | O=[N+]([O-])c1cn2c(n1)OC[C@@H](NCCc1ccc(OC(F)(F)F)cc1)C2 | 2 µM | 0.04 µM (≈ 0.0149 µg/mL) |  | 
5 | O=[N+]([O-])c1cn2c(n1)OC[C@H](OCc1ccc(OC(F)(F)F)cc1)C2 | 250 µM | 110 µM (≈ 39.5 µg/mL) | 0.016 | 
6 | O=[N+]([O-])c1cn2c(n1)SC[C@@H](OCc1ccc(OC(F)(F)F)cc1)C2 | 25 µM | 1.2 µM (≈ 0.45 µg/mL) |  | 
7 | O=[N+]([O-])c1cn2c(n1)OC[C@@H](OCc1ccc(OC(F)(F)F)cc1)C2 [PRETOMANID] | 12 µM | 0.8 µM (≈ 0.287 µg/mL) | 0.145 | Dose-dependent effect
8 | O=CN1CC(OCc2ccc(OC(F)(F)F)cc2)Cn2cc([N+](=O)[O-])nc21 (single isomer, unassigned) | 31 µM | 6.3 µM (≈ 2.43 µg/mL) |  | 
9 | O=[N+]([O-])c1cn2c(n1)OC[C@@H](NCc1ccc(OCc3ccc(OC(F)(F)F)cc3)cc1)C2 | 2.1 µM | 0.16 µM (≈ 0.0743 µg/mL) |  | 
10 | O=[N+]([O-])c1cn2c(n1)OC[C@@H](NCCCc1ccc(OC(F)(F)F)cc1)C2 | 3.1 µM | 0.08 µM (≈ 0.0309 µg/mL) |  | 
11 | O=[N+]([O-])c1cn2c(n1)OC[C@@H](NCCCCc1ccc(OC(F)(F)F)cc1)C2 | 8.1 µM | 0.04 µM (≈ 0.016 µg/mL) |  | 
